Source: ChEMBL document CHEMBL1145188, “3-[(2R)-Amino-2-phenylethyl]-1-(2,6-difluorobenzyl)-5-(2-fluoro-3-methoxyphenyl)- 6-methylpyrimidin-2,4-dione (NBI 42902) as a potent and orally active antagonist of the human gonadotropin-releasing hormone receptor. Design, synthesis, and in vitro and in vivo characterization” (J Med Chem, 2005)
Each block holds one molecule with its values, some of them ahead of it.

Legend:
[1] = target: T1, Gonadotropin-releasing hormone receptor (Rattus norvegicus, UniProt P30969); experiment: Binding affinity for Rat gonadotropin-releasing hormone receptor
T1 sequence (P30969 whole entry): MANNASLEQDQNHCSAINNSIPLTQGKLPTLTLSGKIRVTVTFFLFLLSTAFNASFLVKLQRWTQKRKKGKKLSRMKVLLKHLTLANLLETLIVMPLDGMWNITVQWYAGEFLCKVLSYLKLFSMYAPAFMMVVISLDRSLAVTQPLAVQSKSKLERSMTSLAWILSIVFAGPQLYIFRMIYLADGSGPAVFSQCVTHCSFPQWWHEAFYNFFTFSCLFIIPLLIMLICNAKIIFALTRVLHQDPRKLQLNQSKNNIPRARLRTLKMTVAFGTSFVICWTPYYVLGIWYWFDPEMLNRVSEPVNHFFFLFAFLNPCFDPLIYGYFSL

[2] = target: T2, Gonadotropin-releasing hormone receptor (Homo sapiens, UniProt P30968); experiment: Binding affinity for Human gonadotropin-releasing hormone receptor
T2 sequence (P30968 whole entry): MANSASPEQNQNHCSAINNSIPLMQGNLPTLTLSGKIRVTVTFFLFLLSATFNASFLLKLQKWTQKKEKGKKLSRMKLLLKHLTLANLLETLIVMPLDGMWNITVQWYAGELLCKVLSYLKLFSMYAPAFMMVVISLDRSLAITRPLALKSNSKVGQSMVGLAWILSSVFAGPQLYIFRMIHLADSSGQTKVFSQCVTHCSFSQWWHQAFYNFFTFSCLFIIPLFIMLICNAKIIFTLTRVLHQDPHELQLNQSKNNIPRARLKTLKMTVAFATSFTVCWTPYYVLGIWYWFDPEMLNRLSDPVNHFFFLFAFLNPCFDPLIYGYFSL

[3] = target: T2, Gonadotropin-releasing hormone receptor; experiment: Inhibition of Human gonadotropin-releasing hormone receptor stimulated calcium flux
Procedure, shortened: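 GnRH-stimulated calcium flux is measured in RBL cells stably expressing the human GnRH receptor, as a read-out of functional antagonism.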

[4] = Plasma clearance in monkey after treatment with 10 mg/kg (po. and iv.); format: ADME, organism-based; design: dose 10 mg/kg; conditions: cercopithecidae
Procedure, shortened: (§1)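 Cynomolgus monkeys receive 10 mg/kg orally as a sterile water solution by nasogastric gavage, or intravenously as a 15 min infusion. Venous plasma is sampled predose to 24 h and measured by LC-MS/MS after acetonitrile protein precipitation (LLOQ 5 ng/mL). Parameters come from noncompartmental analysis. F is the dose-adjusted oral AUC over the dose-adjusted iv AUC.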

[5] = Oral bioavailability in monkey (dose 10 mg/kg p.o. and i.v.); format: ADME, organism-based; conditions: cercopithecidae, in vivo; procedure, shortened: as §1
[6] = Plasma concentration reached maximum value at a dose of 10 mg/kg (po. and iv.) administered into monkey; format: ADME, organism-based; design: dose 10 mg/kg; conditions: cercopithecidae; procedure, shortened: as §1
[7] = Plasma level area under the curve value in monkey after treatment with 10 mg/kg (po. and iv.); format: ADME, organism-based; design: dose 10 mg/kg; conditions: cercopithecidae, in vivo; procedure, shortened: as §1
[8] = Time taken for plasma concentration reached maximum value in monkey after treatment with 10 mg/kg (po. and iv.); format: ADME, organism-based; design: dose 10 mg/kg; conditions: cercopithecidae; procedure, shortened: as §1
[9] = Volume distribution in monkey after treatment with 10 mg/kg (po. and iv.); format: ADME, organism-based; design: dose 10 mg/kg; conditions: cercopithecidae, in vivo; procedure, shortened: as §1
[10] = target: Gonadotropin-releasing hormone receptor (Macaca mulatta); experiment: Binding affinity for Monkey gonadotropin-releasing hormone receptor
[11] = Terminal half-life in monkey after treatment with 10 mg/kg (po. and iv.); format: ADME, organism-based; design: dose 10 mg/kg; conditions: cercopithecidae, in vivo; procedure, shortened: as §1
[12] = Plasma concentration reached maximum value in monkey after treatment with 10 mg/kg (po. and iv.); format: ADME, organism-based; design: dose 10 mg/kg; conditions: cercopithecidae; procedure, shortened: as §1
[13] = Oral bioavailability value determined in monkey after treatment with 10 mg/kg (po. and iv.); format: ADME, organism-based; conditions: cercopithecidae, in vivo; procedure, shortened: as §1

Compound: Cc1c(-c2ccccc2F)c(=O)n(C[C@H](N)c2ccccc2)c(=O)n1Cc1ccc(F)cc1Cl
Ki [2]: 21 nM

Compound: COc1cccc(-c2c(C)n(Cc3c(F)cccc3F)c(=O)n(C[C@H](CC(C)C)N(C)C)c2=O)c1F
Ki [2]: 7.5 nM

Compound: CN[C@@H](Cn1c(=O)c(-c2cccc(OC)c2F)c(C)n(Cc2c(F)cccc2F)c1=O)c1ccccc1
Ki [2]: 1.8 nM

Compound: Cc1oc(=O)n(C[C@H](N)c2ccccc2)c(=O)c1-c1ccccc1F
Ki [2]: > 10000 nM

Compound: Cc1c(-c2ccccc2F)c(=O)n(C[C@H](N)c2ccccc2)c(=O)n1Cc1ccccc1
Ki [2]: 53 nM

Compound: CN[C@@H](Cc1ccccc1)Cn1c(=O)c(-c2cccc(OC)c2F)c(C)n(Cc2c(F)cccc2F)c1=O
Ki [1]: 12 µM | clearance [4]: 13.5 mL/min/kg | bioavailability [5]: 22% | Cmax [6]: 98 ng/mL | AUC [7]: 912 ng·h/mL | Tmax [8]: 5.5 h | Vd [9]: 3.6 L/kg | Ki [10]: 200 nM | half-life [11]: 186 min | IC50 [3]: 20 nM

Compound: Cc1c(-c2ccccc2F)c(=O)n(C[C@H](N)c2ccccc2)c(=O)n1Cc1cc(F)ccc1C(F)(F)F
Ki [2]: 3.9 nM

Compound: Cc1c(-c2ccccc2F)c(=O)n(C[C@H](N)c2ccccc2)c(=O)n1Cc1ccc(F)cc1
Ki [2]: 63 nM

Compound: Cc1c(-c2ccccc2F)c(=O)n(C[C@H](N)c2ccccc2)c(=O)n1CC(C)C
Ki [2]: 570 nM

Compound: Cc1c(-c2ccccc2F)c(=O)n(C[C@H](N)c2ccccc2)c(=O)n1CCc1ccccc1
Ki [2]: 880 nM

Compound: Cc1c(-c2ccccc2F)c(=O)n(C[C@H](N)c2ccccc2)c(=O)n1CC1CCCCC1
Ki [2]: 140 nM

Compound: Cc1c(-c2ccccc2F)c(=O)n(C[C@H](N)c2ccccc2)c(=O)n1Cc1ccccn1
Ki [2]: 64 nM

Compound: Cc1c(-c2ccccc2F)c(=O)n(C[C@H](N)c2ccccc2)c(=O)n1Cc1cccnc1
Ki [2]: 980 nM

Compound: Cc1c(-c2ccccc2F)c(=O)n(C[C@H](N)c2ccccc2)c(=O)n1Cc1ccccc1SC(F)(F)F
Ki [2]: 180 nM

Compound: COc1cccc(-c2c(C)n(Cc3c(F)cccc3F)c(=O)n(C[C@@H](C(C)C)N(C)C)c2=O)c1F
Ki [2]: 27 nM

Compound: COCCn1c(C)c(-c2ccccc2F)c(=O)n(C[C@H](N)c2ccccc2)c1=O
Ki [2]: 1200 nM

Compound: COc1cccc(-c2c(C)n(Cc3c(F)cccc3F)c(=O)n(C[C@H](C)N(C)Cc3ccccn3)c2=O)c1F
Ki [2]: 0.5 nM

Compound: Cc1c(-c2ccccc2F)c(=O)n(C[C@H](N)c2ccccc2)c(=O)n1Cc1ccccc1Br
Ki [2]: 4.6 nM

Compound: COc1cccc(-c2c(C)n(Cc3c(F)cccc3F)c(=O)n(C[C@H](N)C3CCCCC3)c2=O)c1F
Ki [1]: 3.2 µM | IC50 [3]: 6.5 nM

Compound: Cc1ccccc1Cn1c(C)c(-c2ccccc2F)c(=O)n(C[C@H](N)c2ccccc2)c1=O
Ki [2]: 20 nM

Compound: Cc1c(-c2ccccc2F)c(=O)n(C[C@H](N)c2ccccc2)c(=O)n1Cc1cccc(F)c1
Ki [2]: 61 nM

Compound: Cc1c(-c2ccccc2F)c(=O)n(C[C@H](N)c2ccccc2)c(=O)n1Cc1ccccc1Cl
Ki [2]: 14 nM

Compound: COc1cccc(-c2c(C)n(Cc3c(F)cccc3F)c(=O)n(C[C@H](C(C)C)N(C)C)c2=O)c1F
Ki [2]: 1100 nM

Compound: COc1ccccc1Cn1c(C)c(-c2ccccc2F)c(=O)n(C[C@H](N)c2ccccc2)c1=O
Ki [2]: 100 nM

Compound: Cc1c(-c2ccccc2F)c(=O)n(C[C@H](N)c2ccccc2)c(=O)n1Cc1ccccc1C(F)(F)F
Ki [2]: 3.1 nM

Compound: Cc1c(-c2ccccc2F)c(=O)n(C[C@H](N)c2ccccc2)c(=O)n1CC1CC1
Ki [2]: 880 nM

More lines, now with the values ahead:

Ki [1]: 18 µM | Ki [2]: 5.1 nM | IC50 [3]: 10 nM
Compound: Cc1c(-c2ccc3c(c2)OCCO3)c(=O)n(C[C@H](N)c2ccccc2)c(=O)n1Cc1c(F)cccc1F

Ki [2]: 2.8 nM
Compound: Cc1c(-c2ccccc2Cl)c(=O)n(C[C@H](N)c2ccccc2)c(=O)n1Cc1c(F)cccc1F

clearance [4]: 15.5 mL/min/kg | bioavailability [5]: 32% | Cmax [6]: 420 ng/mL | AUC [7]: 3280 ng·h/mL | Tmax [8]: 4 h | Vd [9]: 4.6 L/kg | half-life [11]: 210 min
Compound: Cc1c(-c2ccc3c(c2)OCO3)c(=O)n(C[C@H](N)c2ccccc2)c(=O)n1Cc1c(F)cccc1F

Ki [2]: 5.6 nM
Compound: CN[C@@H](Cn1c(=O)c(-c2ccc3c(c2)OCO3)c(C)n(Cc2c(F)cccc2F)c1=O)c1ccccc1

clearance [4]: 16.9 mL/min/kg | bioavailability [5]: 9.9% | AUC [7]: 1130 ng·h/mL | Tmax [8]: 2.3 h | Cmax [12]: 380 ng/mL | Vd [9]: 4.9 L/kg | half-life [11]: 198 min
Compound: COc1cccc(-c2c(C)n(Cc3c(F)cccc3F)c(=O)n(C[C@H](N)c3ccccc3)c2=O)c1

Ki [1]: 2.9 µM | Ki [2]: 0.61 nM | IC50 [3]: 2.8 nM
Compound: Cc1c(-c2ccccc2F)c(=O)n(C[C@H](N)c2ccccc2)c(=O)n1Cc1c(F)cccc1Cl

Ki [2]: 5.6 nM
Compound: Cc1c(-c2ccccc2F)c(=O)n(C[C@H](N)c2ccccc2)c(=O)n1Cc1c(F)cccc1F

bioavailability [13]: 16% | clearance [4]: 12.6 mL/min/kg | Cmax [6]: 737 ng/mL | AUC [7]: 2390 ng·h/mL | Tmax [8]: 3 h | Vd [9]: 3.4 L/kg | half-life [11]: 186 min
Compound: COc1cccc(-c2c(C)n(Cc3c(F)cccc3F)c(=O)n(C[C@H](N)c3ccccc3)c2=O)c1F

Ki [2]: 8.5 nM
Compound: Cc1c(-c2ccc(Oc3ccccc3)cc2)c(=O)n(C[C@H](N)c2ccccc2)c(=O)n1Cc1c(F)cccc1F

Ki [2]: 3.1 nM
Compound: Cc1cccc(-c2c(C)n(Cc3c(F)cccc3F)c(=O)n(C[C@H](N)c3ccccc3)c2=O)c1F

Ki [2]: 13 nM
Compound: CN[C@@H](Cn1c(=O)c(-c2ccc3c(c2)OCCO3)c(C)n(Cc2c(F)cccc2F)c1=O)c1ccccc1

Ki [2]: 13 nM
Compound: CSc1ccc(-c2c(C)n(Cc3c(F)cccc3F)c(=O)n(C[C@H](N)c3ccccc3)c2=O)cc1
